Measurements: ChEMBL document CHEMBL1240503, “Design, synthesis and biological evaluation of new (E)- and (Z)-1,2,3-triaryl-2-propen-1-ones as selective COX-2 inhibitors” (Eur J Med Chem, 2010)

What follows are molecules tested against T1, Prostaglandin G/H synthase 1 (Ovis aries, UniProt P05979) (assay: Inhibition of ovine COX1 by chemiluminescence assay).
T1 sequence (P05979 whole entry): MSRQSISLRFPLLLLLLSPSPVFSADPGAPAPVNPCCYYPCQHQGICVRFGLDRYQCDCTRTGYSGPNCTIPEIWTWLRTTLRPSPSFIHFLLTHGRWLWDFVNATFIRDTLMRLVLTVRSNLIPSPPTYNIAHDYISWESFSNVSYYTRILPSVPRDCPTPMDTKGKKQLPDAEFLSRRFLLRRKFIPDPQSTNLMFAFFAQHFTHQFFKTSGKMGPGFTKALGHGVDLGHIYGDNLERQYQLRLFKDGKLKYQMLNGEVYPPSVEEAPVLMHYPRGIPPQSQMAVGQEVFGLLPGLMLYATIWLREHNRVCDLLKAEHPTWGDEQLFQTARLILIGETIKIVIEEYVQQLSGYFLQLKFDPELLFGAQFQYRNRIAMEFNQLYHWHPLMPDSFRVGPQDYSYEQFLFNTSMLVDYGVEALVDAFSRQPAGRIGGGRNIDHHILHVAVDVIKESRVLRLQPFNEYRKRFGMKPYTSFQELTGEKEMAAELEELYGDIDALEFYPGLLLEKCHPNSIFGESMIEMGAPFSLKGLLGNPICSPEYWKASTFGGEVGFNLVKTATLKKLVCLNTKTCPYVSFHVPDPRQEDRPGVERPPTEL
In short: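 Enzyme activity read as arachidonate-induced luminescence, taken as a real-time index of COX catalytic turnover; inhibition measured as loss of this luminescence signal.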
Work on `CS(=O)(=O)c1ccc(C(=O)/C(=C/c2ccccc2)c2ccccc2)cc1` yielded an IC50 of 13.3 µM.
Molecule `CS(=O)(=O)c1ccc(C(=O)/C(=C\c2ccccc2)c2ccccc2)cc1` has an IC50 of 14.3 µM.
With `CS(=O)(=O)c1ccc(C(=O)/C(=C/c2ccc(F)cc2)c2ccccc2)cc1` the IC50 was 12.6 µM.
With `CS(=O)(=O)c1ccc(C(=O)/C(=C\c2ccc(F)cc2)c2ccccc2)cc1` the IC50 was 30.9 µM.
With `Cc1ccc(/C=C(/C(=O)c2ccc(S(C)(=O)=O)cc2)c2ccccc2)cc1` the IC50 was 10.4 µM.
For `Cc1ccc(/C=C(\C(=O)c2ccc(S(C)(=O)=O)cc2)c2ccccc2)cc1`, the IC50 was 12.2 µM.
`COc1ccc(/C=C(/C(=O)c2ccc(S(C)(=O)=O)cc2)c2ccccc2)cc1` was tested, and the IC50 was 10.7 µM.
Molecule `COc1ccc(/C=C(\C(=O)c2ccc(S(C)(=O)=O)cc2)c2ccccc2)cc1` has an IC50 of 18.4 µM.
Molecule `CS(=O)(=O)c1ccc(C(=O)/C(=C/c2ccc(O)cc2)c2ccccc2)cc1` has an IC50 of 14.4 µM.
With `CS(=O)(=O)c1ccc(C(=O)/C(=C/c2cccs2)c2ccccc2)cc1` the IC50 was 13.1 µM.
`CS(=O)(=O)c1ccc(C(=O)C(=Cc2ccncc2)c2ccccc2)cc1` (mixture of isomers) showed an IC50 of 12.4 µM.
